Laboratory results reported in ChEMBL document CHEMBL2150894, “Synthesis and anti-staphylococcal activity of new 4-diazopyrazole derivatives” (2012).
Values after ≈ are worked out from the molar mass of the structure shown. Active and inactive are the calls of the source. No cut-off for these calls is given here.

Experiments:
Type in all cases: functional
Staphylococcus aureus [1] = assay: Antibacterial activity against Staphylococcus aureus ATCC 6538 after 24 hrs by broth microdilution method; conditions: ATCC 6538, 24 h
Method in brief: (§1)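 Broth microdilution in Mueller Hinton broth with twofold serial dilutions spanning 50 to 0.001. Each well received inoculum from a 24 h culture containing about 10⁶ cfu mL⁻¹, then incubated at 37 °C for 24 h. MIC was the lowest concentration whose OD570 matched the broth-only negative control. Veterinary isolates came from milk and food samples (IZS Sicily collection).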

Staphylococcus aureus [2] = assay: Antibacterial activity against Staphylococcus aureus isolate 722 obtained from veterinary sample after 24 hrs by broth microdilution method; conditions: isolate 722, 24 h; method in brief: as §1
Staphylococcus aureus [3] = assay: Antibacterial activity against Staphylococcus aureus isolate 357 obtained from veterinary sample after 24 hrs by broth microdilution method; conditions: isolate 357, 24 h; method in brief: as §1
Staphylococcus aureus [4] = assay: Antibacterial activity against Staphylococcus aureus ATCC 25923 after 24 hrs by broth microdilution method; conditions: ATCC 25923, 24 h; method in brief: as §1
Staphylococcus aureus [5] = assay: Antibacterial activity against Staphylococcus aureus ATCC 29213 after 24 hrs by broth microdilution method; conditions: ATCC 29213, 24 h; method in brief: as §1
Staphylococcus aureus [6] = assay: Antibacterial activity against Staphylococcus aureus ATCC 25923 assessed as inhibition of biofilm formation at 3.1 ug/mL
Staphylococcus aureus [7] = assay: Antibacterial activity against Staphylococcus aureus isolate 712 obtained from veterinary sample after 24 hrs by broth microdilution method; conditions: isolate 712, 24 h; method in brief: as §1
Staphylococcus aureus [8] = assay: Antibacterial activity against Staphylococcus aureus isolate 708 obtained from veterinary sample assessed as inhibition of biofilm formation at 3.1 ug/mL
Staphylococcus aureus [9] = assay: Antibacterial activity against Staphylococcus aureus isolate 723 obtained from veterinary sample after 24 hrs by broth microdilution method; conditions: isolate 723, 24 h; method in brief: as §1
Staphylococcus aureus [10] = assay: Antibacterial activity against Staphylococcus aureus ATCC 29213 assessed as inhibition of biofilm formation at 3.1 ug/mL
Staphylococcus aureus [11] = assay: Antibacterial activity against Staphylococcus aureus isolate 100 obtained from veterinary sample after 24 hrs by broth microdilution method; conditions: isolate 100, 24 h; method in brief: as §1
Staphylococcus aureus [12] = assay: Antibacterial activity against Staphylococcus aureus isolate 708 obtained from veterinary sample after 24 hrs by broth microdilution method; conditions: isolate 708, 24 h; method in brief: as §1
Staphylococcus aureus [13] = assay: Antibacterial activity against Staphylococcus aureus ATCC 29213
Method in brief: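 Broth microdilution: twofold serial dilutions of compound (range 50 to 0.001) in Mueller Hinton broth, each well inoculated with bacterial suspension from a 24 h culture containing ~10⁶ cfu/mL. Incubated 37 °C for 24 h.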

Staphylococcus aureus [14] = assay: Antibacterial activity against methicillin-resistant Staphylococcus aureus clinical isolate
Staphylococcus aureus [15] = assay: Antibacterial activity against Staphylococcus aureus ATCC 29213 assessed as inhibition of biofilm formation at 25 ug/mL
Staphylococcus aureus [16] = assay: Antibacterial activity against methicillin-resistant Staphylococcus aureus ATCC 43866 assessed as inhibition of biofilm formation at 25 ug/mL
[17] = test system: Staphylococcus epidermidis; assay: Antibacterial activity against Staphylococcus epidermidis RP62A
[18] = test system: Staphylococcus epidermidis; assay: Antibacterial activity against Staphylococcus epidermidis RP62A assessed as inhibition of biofilm formation at 25 ug/mL
Staphylococcus aureus [19] = assay: Antibacterial activity against methicillin-resistant Staphylococcus aureus ATCC 43866
Staphylococcus aureus [20] = assay: Antibacterial activity against Staphylococcus aureus ATCC 29213 by NCCLS method
[21] = test system: Staphylococcus epidermidis; assay: Antibacterial activity against Staphylococcus epidermidis RP62A assessed as inhibition of biofilm formation

| Compound | MIC (Staphylococcus aureus [1]) [µg/mL] | MIC (Staphylococcus aureus [2]) [µg/mL] | MIC (Staphylococcus aureus [3]) [µg/mL] | MIC (Staphylococcus aureus [4]) [µg/mL] | MIC (Staphylococcus aureus [5]) [µg/mL] | MIC (Staphylococcus aureus [7]) [µg/mL] | MIC (Staphylococcus aureus [9]) [µg/mL] | MIC (Staphylococcus aureus [11]) [µg/mL] | MIC (Staphylococcus aureus [12]) [µg/mL] | further results |
| --- | --- | --- | --- | --- | --- | --- | --- | --- | --- | --- |
| Cc1nn(C)c([N-]C(=O)Cc2ccccc2)c1[N+]#N | 3.1 (≈ 12.1 µM) | 6.2 (≈ 24.3 µM) | 1.5 (≈ 5.88 µM) | 6.2 (≈ 24.3 µM) | 3.1 (≈ 12.1 µM) | 1.5 (≈ 5.88 µM) | 3.1 (≈ 12.1 µM) | 3.1 (≈ 12.1 µM) | 6.2 (≈ 24.3 µM) | inhibition at 3.1 µg/mL (Staphylococcus aureus [6]): 45.7%; inhibition (Staphylococcus aureus [8]): inactive; inhibition (Staphylococcus aureus [10]): inactive |
| Cc1nn(C)c([N-]C(=O)Nc2ccc(Cl)c(Cl)c2)c1[N+]#N | 6.2 (≈ 19.1 µM) | 3.1 (≈ 9.53 µM) | 6.2 (≈ 19.1 µM) | 6.2 (≈ 19.1 µM) | 6.2 (≈ 19.1 µM) | 25 (≈ 76.9 µM) | 3.1 (≈ 9.53 µM) | 3.1 (≈ 9.53 µM) | 6.2 (≈ 19.1 µM) | – |
| Cc1nn(C)c([N-]C(=O)Cc2ccc(Cl)cc2)c1[N+]#N | 6.2 (≈ 21.4 µM) | 12.5 (≈ 43.1 µM) | 1.5 (≈ 5.18 µM) | 25 (≈ 86.3 µM) | 25 (≈ 86.3 µM) | 50 (≈ 173 µM) | 3.1 (≈ 10.7 µM) | 6.2 (≈ 21.4 µM) | 12.5 (≈ 43.1 µM) | – |
| CCCCOc1ccc(NC(=O)[N-]c2c([N+]#N)c(C)nn2C)c([N+](=O)[O-])c1 | > 50 | > 50 | > 50 | > 50 | > 50 | > 50 | > 50 | > 50 | > 50 | – |
| Cc1nn(C)c([N-]C(=O)Nc2ccccc2)c1[N+]#N | 12.5 (≈ 48.8 µM) | 25 (≈ 97.6 µM) | 6.2 (≈ 24.2 µM) | 12.5 (≈ 48.8 µM) | 12.5 (≈ 48.8 µM) | 50 (≈ 195 µM) | 6.2 (≈ 24.2 µM) | 12.5 (≈ 48.8 µM) | 25 (≈ 97.6 µM) | – |
| Cc1nn(C)c([N-]C(=O)c2ccc([N+](=O)[O-])cc2)c1[N+]#N | – | – | – | – | – | – | – | – | – | MIC (Staphylococcus aureus [13]): 1.5 µg/mL (≈ 5.24 µM); MIC (Staphylococcus aureus [14]): 2 µg/mL (≈ 6.99 µM); inhibition at 25 µg/mL (Staphylococcus aureus [15]): 69.7%; inhibition at 25 µg/mL (Staphylococcus aureus [16]): 69.7%; MIC [17]: 1.5 µg/mL (≈ 5.24 µM); inhibition at 25 µg/mL [18]: 69.7%; MIC (Staphylococcus aureus [19]): 1.5 µg/mL (≈ 5.24 µM) |
| CO[C@H]1/C=C/O[C@@]2(C)Oc3c(C)c(O)c4c(O)c(c(/C=N/N5CCN(C)CC5)c(O)c4c3C2=O)NC(=O)/C(C)=C\C=C\[C@H](C)[C@H](O)[C@@H](C)[C@@H](O)[C@@H](C)[C@H](OC(C)=O)[C@@H]1C [RIFAMPIN] | 0.015 (≈ 0.0182 µM) | 0.6 (≈ 0.729 µM) | 0.015 (≈ 0.0182 µM) | 0.015 (≈ 0.0182 µM) | 0.015 (≈ 0.0182 µM) | 0.3 (≈ 0.365 µM) | 1.25 (≈ 1.52 µM) | 0.07 (≈ 0.0851 µM) | 0.07 (≈ 0.0851 µM) | MIC (Staphylococcus aureus [20]): 0.008 µg/mL (≈ 0.00972 µM) |
| COc1ccc(CC(=O)[N-]c2c([N+]#N)c(C)nn2C)cc1 | 6.2 (≈ 21.7 µM) | 6.2 (≈ 21.7 µM) | 6.2 (≈ 21.7 µM) | 6.2 (≈ 21.7 µM) | 6.2 (≈ 21.7 µM) | 25 (≈ 87.6 µM) | 6.2 (≈ 21.7 µM) | 3.1 (≈ 10.9 µM) | 6.2 (≈ 21.7 µM) | inhibition at 3.1 µg/mL (Staphylococcus aureus [6]): 38%; inhibition at 3.1 µg/mL (Staphylococcus aureus [8]): 25%; inhibition at 3.1 µg/mL (Staphylococcus aureus [10]): 45.7% |
| Cc1nn(C)c([N-]C(=O)Nc2ccc(OCc3ccccc3)cc2[N+](=O)[O-])c1[N+]#N | > 50 | > 50 | > 50 | > 50 | > 50 | > 50 | > 50 | > 50 | > 50 | – |
| Cc1nn(C)c([N-]C(=O)Nc2ccc([N+](=O)[O-])cc2)c1[N+]#N | 6.2 (≈ 20.6 µM) | 3.1 (≈ 10.3 µM) | 3.1 (≈ 10.3 µM) | 6.2 (≈ 20.6 µM) | 6.2 (≈ 20.6 µM) | 3.1 (≈ 10.3 µM) | 100 (≈ 332 µM) | > 100 | 3.1 (≈ 10.3 µM) | – |
| Cc1nn(C)c([N-]C(=O)c2ccc(Cl)cc2Cl)c1[N+]#N | – | – | – | – | – | – | – | – | – | MIC (Staphylococcus aureus [13]): 1.5 µg/mL (≈ 4.84 µM); MIC (Staphylococcus aureus [14]): 2 µg/mL (≈ 6.45 µM); inhibition [21]: Active; MIC [17]: 1.5 µg/mL (≈ 4.84 µM); MIC (Staphylococcus aureus [19]): 1.5 µg/mL (≈ 4.84 µM) |
| Cc1nn(C)c([N-]C(=O)Nc2ccc(Cl)cc2)c1[N+]#N | 25 (≈ 86 µM) | 12.5 (≈ 43 µM) | 6.2 (≈ 21.3 µM) | 6.2 (≈ 21.3 µM) | 6.2 (≈ 21.3 µM) | 3.1 (≈ 10.7 µM) | 12.5 (≈ 43 µM) | 6.2 (≈ 21.3 µM) | 25 (≈ 86 µM) | – |
| Cc1nn(C)c([N-]C(=O)c2ccc(Cl)cc2)c1[N+]#N | – | – | – | – | – | – | – | – | – | MIC (Staphylococcus aureus [13]): 1.5 µg/mL (≈ 5.44 µM); MIC (Staphylococcus aureus [14]): 2 µg/mL (≈ 7.25 µM); inhibition at 25 µg/mL (Staphylococcus aureus [15]): 69.7%; inhibition at 25 µg/mL (Staphylococcus aureus [16]): 69.7%; MIC [17]: 1.5 µg/mL (≈ 5.44 µM); inhibition at 25 µg/mL [18]: 69.7%; MIC (Staphylococcus aureus [19]): 1.5 µg/mL (≈ 5.44 µM) |
| COc1ccc(NC(=O)[N-]c2c([N+]#N)c(C)nn2C)c([N+](=O)[O-])c1 | > 50 | > 50 | > 50 | > 50 | > 50 | > 50 | > 50 | > 50 | > 50 | – |
